Published values pooled from the literature.
Each line is one published result; the experiments were not run side by side.
Target: Muscarinic acetylcholine receptor M2 (CHRM2, Homo sapiens, UniProt P08172)
Tested at: 10 µM
Sequence (P08172 1-466, as in one of the studies): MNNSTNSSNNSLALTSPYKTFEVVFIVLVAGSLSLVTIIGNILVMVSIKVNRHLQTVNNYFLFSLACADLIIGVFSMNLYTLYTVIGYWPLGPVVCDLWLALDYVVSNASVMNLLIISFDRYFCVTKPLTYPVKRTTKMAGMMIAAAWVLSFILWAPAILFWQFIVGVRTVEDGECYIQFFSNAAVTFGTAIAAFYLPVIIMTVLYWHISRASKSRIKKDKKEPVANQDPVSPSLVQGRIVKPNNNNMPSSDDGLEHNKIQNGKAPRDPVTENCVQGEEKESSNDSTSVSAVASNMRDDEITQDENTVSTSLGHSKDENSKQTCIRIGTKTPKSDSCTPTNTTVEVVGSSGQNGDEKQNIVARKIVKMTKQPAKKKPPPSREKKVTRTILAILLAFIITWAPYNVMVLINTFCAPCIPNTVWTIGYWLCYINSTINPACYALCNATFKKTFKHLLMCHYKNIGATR

Structure (SMILES) | effect on | technique | inhibition
CCCNc1nc2ccccc2n1Cc1ccc(Cl)cc1 | ligand displacement |  | 13.7%
CCN(CC)c1ccc(C2Nc3ccc(C(=O)c4ccccc4)cc3NC3=C2C(=O)CC(C)(C)C3)cc1 (centres unmarked) | ligand displacement | radioligand | -1%
COc1cc(NC(C)=O)c(Cl)cc1C(=O)Nc1nccs1 | cell-free assay |  | -25.3%
CCN(Cc1ccccc1C(F)(F)F)C(=O)C1CCN(S(=O)(=O)c2ccc3[nH]ncc3c2)CC1 | ligand displacement | radioligand | 1%
N#Cc1cc(Cn2c(N3CCCC3)nc3ccccc32)ccc1F | ligand displacement |  | 7.75%
Ic1cccc2cnccc12 | ligand displacement | radioligand | 0%
CC1CCN(c2ccnc(NCc3cn(C)cn3)n2)CC1 | ligand displacement |  | 7.21%
O=C1N=C(N2CCCCN2)S/C1=C\c1ccc(F)cc1O | ligand displacement | radioligand | < 10%
O=C(c1ccc(Cl)cc1)N(Cc1ccccc1)C1CCCCC1 | cell-free assay |  | 38.2%
O=C(NNS(=O)(=O)c1ccccc1F)c1cc(F)cc(-c2ccccn2)c1 | cell-free assay |  | 15.9%
O=C(Nc1ccc(S(=O)(=O)N2CCC(Cl)CC2)cc1)c1ccc([N+](=O)[O-])o1 | ligand displacement | radioligand | 10%
